Experimental data published in ChEMBL document CHEMBL1221400, “Synthesis, antimalarial activity, and cellular toxicity of new arylpyrrolylaminoquinolines” (Bioorg Med Chem, 2010).
pIC50: −log10 of the molar value.

Columns and labels:
[1] = Cytotoxicity against HMEC1 cells after 72 hrs by MTT assay; type: cell-based, HMEC-1; conditions: human
Summary of the method: (§1)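 Cells were exposed to serial dilutions of compound for 72 h at 37 °C in 5% CO2. MTT was then added for another 3 h, and formazan was dissolved in SDS/DMF lysing buffer at pH 4.7. Absorbance was read at 550 nm against a 650 nm reference. […] Media: HMEC-1 in MCDB 131 with 10% FCS, EGF and hydrocortisone; K562 and WEHI 13 in RPMI 1640 with 10% FCS; HDF in DMEM with 10% FCS.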

[2] = system: Plasmodium falciparum; assay: Ratio of IC50 for chloroquine-resistant Plasmodium falciparum W2 to IC50 for chloroquine-sensitive Plasmodium falciparum D10
[3] = Cytotoxicity against mouse WEHI13 cells after 72 hrs by MTT assay; type: cell-based; summary of the method: as §1
[4] = Cytotoxicity against human K562 cells after 72 hrs by MTT assay; type: cell-based; summary of the method: as §1
[5] = Vacuolar accumulation ratio of the compound at pH 5.2; type: ADME
[6] = Lipid accumulation ratio of the compound at pH 7.4; type: physicochemical
[7] = Distribution coefficient, log D of the compound at pH 7.4; type: physicochemical; conditions: octanol/water
[8] = Octanol-water partition coefficient, log P of the compound; type: physicochemical
[9] = Inhibition of beta-hematin formation assessed as molar equivalents by BHIA assay relative to hemin; type: functional
[10] = system: Plasmodium falciparum; assay: Ratio of chloroquine IC50 to compound IC50 for chloroquine-sensitive Plasmodium falciparum D10
[11] = system: Plasmodium falciparum; assay: Antimalarial activity against chloroquine-sensitive Plasmodium falciparum D10 infected in human A+ RBC after 72 hrs by parasite LDH assay; type: functional, organism-based; conditions: D10, 72 h
Summary of the method: (§2)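 P. falciparum (D10 CQ-sensitive; W2 CQ-resistant) kept at 5% hematocrit in human A+ red cells in RPMI 1640 with 1% AlbuMax, hypoxanthine, 20 mM Hepes and glutamine, at 37 °C under 1% O2/5% CO2/94% N2. Asynchronous cultures (1–1.5% parasitaemia, 1% final hematocrit) were exposed to serial dilutions (final DMSO <1%) for 72 h. pLDH activity was read at OD650. IC50 given as mean ± SD of ≥3 experiments run in duplicate.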

[12] = Cytotoxicity against HDF after 72 hrs by MTT assay; type: cell-based; conditions: human; summary of the method: as §1
[13] = system: Plasmodium falciparum; assay: Antimalarial activity against chloroquine-resistant Plasmodium falciparum W2 infected in human A+ erythrocytes after 72 hrs by parasite LDH assay; type: functional, organism-based; conditions: W2, 72 h; summary of the method: as §2
[14] = system: Plasmodium falciparum; assay: Ratio of chloroquine IC50 to compound IC50 for chloroquine-resistant Plasmodium falciparum W2

Structure (SMILES)	CC50 at 72 h [1] [nM]	Ratio IC50 [2]	CC50 at 72 h [3] [nM]	CC50 at 72 h [4] [nM]	Ratio [5]	Ratio [6]	logD [7]	logP [8]	IC50 [9] [equivalents]	Ratio IC50 [10]	pIC50 [11]	CC50 at 72 h [12] [nM]	pIC50 [13]	Ratio IC50 [14]
CCN(CC)Cc1cc(-c2ccccc2)n(Nc2ccnc3cc(Cl)ccc23)c1C	16700	1.4	4380	3620	–	–	–	–	–	–	–	–	–	–
Cc1c(CN2CCCC2)cc(-c2ccc(Cl)cc2)n1Nc1ccnc2cc(Cl)ccc12	7180	1.6	2060	–	1513.6	11481.5	4.06	5.17	0.36	–	–	–	–	–
CCN(CC)Cc1cc(-c2ccc(C)cc2)n(Nc2ccnc3cc(Cl)ccc23)c1C	7050	1.7	3650	–	–	–	–	–	–	0.6	7.49	10300	7.26	6.4
Cc1c(CN2CCCC2)cc(-c2ccc(Cl)cc2)n1CCCNc1ccnc2cc(Cl)ccc12	–	10.7	–	–	24547.1	223.9	2.35	4.38	0.82	0.8	7.64	–	6.61	1.7
Cc1c(CN2CCCC2)cc(-c2ccc(F)cc2)n1Nc1ccnc2cc(Cl)ccc12	10100	2.4	2710	1660	1548.8	2818.4	3.45	4.86	–	0.8	7.49	–	7.11	5.7
Cc1c(CN2CCCC2)cc(-c2ccc(N)cc2)n1Nc1ccnc2cc(Cl)ccc12	–	10.6	–	–	16982.4	107.1	2.03	4.38	–	0.5	7.37	–	6.34	0.5
CCN(CC)CCCC(C)Nc1ccnc2cc(Cl)ccc12 (stereo unspecified) [CHLOROQUINE]	> 32000	–	> 38000	> 25000	–	–	–	–	1.27	–	–	> 38000	–	–
Cc1c(CN2CCCC2)cc(-c2ccccc2)n1Nc1ccnc2cc(Cl)ccc12	12900	3.3	3880	2920	1698.2	1905.5	3.28	4.6	0.54	–	–	–	–	–
CCN(CC)Cc1cc(-c2ccc(Cl)cc2)n(Nc2ccnc3cc(Cl)ccc23)c1C	5810	1.6	1450	–	–	–	–	–	–	–	–	–	–	–
Cc1c(CN2CCCC2)cc(-c2ccc(C(F)(F)F)cc2)n1Nc1ccnc2cc(Cl)ccc12	4700	1	2680	1220	912	52480.8	4.72	5.28	–	0.5	7.24	–	7.23	6.7
CCN(CC)Cc1cc(-c2ccc(F)cc2)n(Nc2ccnc3cc(Cl)ccc23)c1C	18600	1.3	3020	2360	–	–	–	–	–	0.5	7.21	–	7.10	5
CCN(CC)Cc1cc(-c2ccc(N)cc2)n(Nc2ccnc3cc(Cl)ccc23)c1C	–	5.8	–	–	–	–	–	–	–	0.5	7.27	–	6.50	0.9
CCN(CC)Cc1cc(-c2ccc(Cl)cc2)n(CCCNc2ccnc3cc(Cl)ccc23)c1C	–	6.9	–	–	–	–	–	–	–	0.7	7.59	–	6.75	2.3
Cc1ccc(-c2cc(CN3CCCC3)c(C)n2Nc2ccnc3cc(Cl)ccc23)cc1	7150	2.1	4480	–	1862.1	8128.3	3.91	5.19	0.45	0.6	7.51	13200	7.18	5.4
